In ChEMBL document CHEMBL1147678, “Discovery of a potent, nonpolyglutamatable inhibitor of glycinamide ribonucleotide transformylase” (J Med Chem, 2006) one finds IC50 and Ki data, which are given here for 5 molecules.

SMILES strings stand for the structures.

Test [1] concerns CCRF-CEM. Put plainly: Antiproliferative activity against reduced folate carrier-deficient CCRF-CEM cell line. Format: functional, cell-based. As to conditions: Homo sapiens. The gist of the method: (§1)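 CCRF-CEM human leukemia cells (parental or variant line) were continuously exposed to the test compounds for 72 h, and growth inhibition was then measured.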
The subject of test [2] is CCRF-CEM. Put plainly: Antiproliferative activity against human CCRF-CEM cell line in presence of thymidine. Format: functional, cell-based.
The test system of test [3] is CCRF-CEM. Put plainly: Antiproliferative activity against FPGS-deficient CCRF-CEM cell line. As to conditions: Homo sapiens. The class given is functional, cell-based. The gist of the method:
as §1

The target in test [4] is T1, Trifunctional purine biosynthetic protein adenosine-3 (Homo sapiens, UniProt P22102).
T1 sequence (P22102 whole entry): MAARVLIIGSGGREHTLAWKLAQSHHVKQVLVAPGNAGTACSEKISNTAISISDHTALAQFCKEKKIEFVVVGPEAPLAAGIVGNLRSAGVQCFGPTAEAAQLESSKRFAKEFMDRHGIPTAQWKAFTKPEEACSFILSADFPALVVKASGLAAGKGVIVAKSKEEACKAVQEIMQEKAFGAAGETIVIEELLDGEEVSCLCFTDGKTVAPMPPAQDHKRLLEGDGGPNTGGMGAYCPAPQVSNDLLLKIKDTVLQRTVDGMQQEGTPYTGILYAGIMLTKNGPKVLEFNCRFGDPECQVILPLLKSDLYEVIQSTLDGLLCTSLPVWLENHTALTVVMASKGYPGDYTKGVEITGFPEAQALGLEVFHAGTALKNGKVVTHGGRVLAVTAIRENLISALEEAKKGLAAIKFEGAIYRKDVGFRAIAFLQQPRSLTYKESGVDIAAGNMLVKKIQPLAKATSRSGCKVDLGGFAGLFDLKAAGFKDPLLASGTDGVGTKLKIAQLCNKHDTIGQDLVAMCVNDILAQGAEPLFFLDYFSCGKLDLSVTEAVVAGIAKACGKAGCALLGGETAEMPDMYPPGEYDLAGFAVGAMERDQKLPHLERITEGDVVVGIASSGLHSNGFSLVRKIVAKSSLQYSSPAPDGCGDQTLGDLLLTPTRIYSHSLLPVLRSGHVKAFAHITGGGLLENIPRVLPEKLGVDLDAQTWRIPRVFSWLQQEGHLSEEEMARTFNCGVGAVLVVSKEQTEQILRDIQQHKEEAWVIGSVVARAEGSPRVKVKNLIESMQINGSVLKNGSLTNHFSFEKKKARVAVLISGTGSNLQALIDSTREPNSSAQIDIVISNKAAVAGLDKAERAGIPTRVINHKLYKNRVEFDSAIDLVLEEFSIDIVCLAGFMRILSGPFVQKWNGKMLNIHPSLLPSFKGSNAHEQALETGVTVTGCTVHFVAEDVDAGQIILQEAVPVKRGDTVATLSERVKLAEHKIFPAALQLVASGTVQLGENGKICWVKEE
Put plainly: Inhibition of human recombinant GAR Tfase.

The target of test [5] is Bifunctional purine biosynthesis protein ATIC (Homo sapiens, UniProt P31939). Put plainly: Inhibition of human recombinant AICAR Tfase. The gist of the method:
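Recombinant human AICAR Tfase assayed by a previously described method. Reaction kinetics were followed for 2 min after initiation. Ki was derived from Dixon plots.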

Test [6] deals with CCRF-CEM. Put plainly: Antiproliferative activity against human CCRF-CEM cell line. Format: functional, cell-based. The gist of the method: as §1
The subject of test [7] is CCRF-CEM. Put plainly: Antiproliferative activity against human CCRF-CEM cell line in presence of hypoxanthine. The class given is functional, cell-based.

The IC50 is the concentration needed to halve the response being measured. What is called Ki is the equilibrium dissociation constant of an inhibitor or competing ligand from its target.

Bifunctional purine biosynthesis protein ATIC, sequence (P31939 whole entry): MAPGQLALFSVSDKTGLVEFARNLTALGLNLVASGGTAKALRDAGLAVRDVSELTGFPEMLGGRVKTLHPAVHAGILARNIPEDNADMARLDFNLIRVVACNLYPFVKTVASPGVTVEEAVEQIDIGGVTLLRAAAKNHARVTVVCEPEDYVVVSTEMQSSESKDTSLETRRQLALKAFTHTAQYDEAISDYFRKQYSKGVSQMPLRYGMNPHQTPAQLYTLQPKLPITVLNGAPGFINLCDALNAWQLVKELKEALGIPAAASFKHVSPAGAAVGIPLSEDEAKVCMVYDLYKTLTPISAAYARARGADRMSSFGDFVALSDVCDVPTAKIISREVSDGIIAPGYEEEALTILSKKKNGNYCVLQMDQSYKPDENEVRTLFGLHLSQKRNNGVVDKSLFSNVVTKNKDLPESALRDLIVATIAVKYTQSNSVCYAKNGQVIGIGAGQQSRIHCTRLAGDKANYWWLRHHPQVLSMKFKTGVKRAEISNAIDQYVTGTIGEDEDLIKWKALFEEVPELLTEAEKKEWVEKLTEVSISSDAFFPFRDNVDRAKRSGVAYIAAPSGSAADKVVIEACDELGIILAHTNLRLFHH

With `Nc1nc(N)c(CCCC(C(=O)C(F)(F)F)c2ccc(C(=O)NCC(=O)O)cc2)c(O)n1` (stereo unspecified), the IC50 in the test with CCRF-CEM [1], in the test with CCRF-CEM [2], in the test with CCRF-CEM [3], in the test on CCRF-CEM [6] and with CCRF-CEM [7] was more than 100 µM throughout. The Ki in test [4] was 21 µM; in test [5] it was more than 100 µM.

As to `Nc1nc(N)c(CCCC(C(=O)C(F)(F)F)c2ccc(C(=O)NC(CCC(=O)O)C(=O)O)cc2)c(O)n1` (stereo unspecified), the IC50 with CCRF-CEM [1] was more than 100 µM; in the test with CCRF-CEM [2] it was 0.017 µM; with CCRF-CEM [3], more than 100 µM; with CCRF-CEM [6], 0.016 µM; in the test on CCRF-CEM [7], more than 100 µM. The Ki in test [5] is more than 100 µM.

In the case of `Nc1nc(N)c(CCCC(C(=O)C(F)(F)F)c2ccc(C(=O)NCc3nnn[nH]3)cc2)c(=O)[nH]1` (stereo unspecified), the IC50 was 30 µM in the test with CCRF-CEM [1]; 30 µM with CCRF-CEM [2]; 40 µM in the test on CCRF-CEM [3]; 10 µM with CCRF-CEM [6]; more than 100 µM in the test with CCRF-CEM [7]. In addition, the Ki was 5 µM in test [4] and more than 100 µM in test [5].

In the case of `Nc1nc(N)c(CCCC(C(=O)C(F)(F)F)c2ccc(C(=O)N[C@@H](CCc3nnn[nH]3)C(=O)O)cc2)c(=O)[nH]1` (stereo partly specified), the IC50 is 10 µM in the test on CCRF-CEM [1]; 0.09 µM in the test with CCRF-CEM [2]; 0.05 µM with CCRF-CEM [3]; 0.04 µM in the test on CCRF-CEM [6]; more than 100 µM with CCRF-CEM [7]. In addition, the Ki was found to be 0.13 µM in test [4] and 46 µM in test [5].

Turning to `Nc1nc2c(c(=O)[nH]1)C[C@@H](CCc1ccc(C(=O)N[C@@H](CCC(=O)O)C(=O)O)cc1)CN2` [LOMETREXOL], the IC50 with CCRF-CEM [3] is 25 µM; with CCRF-CEM [6], 0.2 µM; in the test with CCRF-CEM [7], more than 100 µM. The Ki in test [5] is more than 100 µM.
